CAL PDZ FP-1 = inhibitors of human CAL PDZ peptide binding; Q9HD26; purified CAL PDZ, TMR-peptide fluorescence polarization, 1 h; inhibition, % at 20 µM; hit rate 0.02% among 330,000;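 active = highest replicate inhibition of at least 40%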
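Test system: purified CerCALP PDZ construct; Compound dosing: one concentration, 20 µM compound; Also added: TMR-labelled reporter peptide T*-PRC34 bound in PDZ groove; Read-out: inhibition from polarization loss; Controls: unlabelled peptide and DMSO controls; Signal: FP readout, S and P plane fluorescence; Incubation: 1 h at RT.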
miR-122 sensor = inhibitors of miR-122 in Huh7 cells; Huh7 miR-122 Renilla luciferase sensor, 48 h; neutral wells = 0, positive control = 100; activation (reporter increase), % at 12.5 µM; hit rate 0.3% among 340,000;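 active = mean replicate activation score at least 90 and every replicate individually at or above 90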;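 also: higher luciferase means less miR-122 activity so hits act as miR-122 inhibitors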
CAL PDZ FP-2 = CAL PDZ (human) peptide binding inhibition; Q9HD26; purified CAL PDZ, TMR-peptide fluorescence polarization, 1 h; inhibition, % at 24.9 µM; hit rate 0.92% among 300,000; AID 602252;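 active = mean inhibition of at least 30% with at least half of replicates also reaching 30%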
PglD DTNB = inhibitors of Campylobacter jejuni PglD acetyltransferase | hit rate 0.098% among 360,000 | inhibition, % at 12.5 µM | purified PglD enzyme, DTNB colorimetric CoA detection | AID 602405; in the data active = inhibition above about 16%, passing the limit was not always enough
Cneo AK release = Cryptococcus neoformans lysis via adenylate kinase release; C. neoformans lysis, adenylate kinase release luminescence, 4 h; normalised: neutral wells 0, clomiphene wells 100; lysis activity, % at 15 µM; hit rate 0.2% among 360,000;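 active = mean lysis activity across replicates of at least 80%, whatever share of replicates individually reach that level; inactive = mean lysis activity below 80%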
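Assay system: log-phase C. neoformans yeast / Quantity: yeast cell density of 5 × 10^6 cells/mL / Medium: fresh YPD growth medium / Compound: single dose / Timing: static 4 h at 37 °C with compound, 1 h detection / Measured by: adenylate kinase release luminescence / Read-out: lysis from increased AK signal / Benchmarks: Clomiphene as positive lysis control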
Numbers stand for hits; i = inactive; nt = not tested or not shown; [ ] = another dose, or the depositor's remark. Hits are enriched below; roughly 1.1% of the tested compounds scored in any of these assays.

SMILES	CAL PDZ FP-1	miR-122 sensor	CAL PDZ FP-2	PglD DTNB	Cneo AK release
O=C(NCC1CC1)[C@H]1[C@H](CO)[C@H]2Cn3c(cccc3=O)[C@H]2N1C(=O)Nc1ccccc1	nt	nt	nt	i	nt
CO[C@@H]1CN(C)C(=O)c2cc(NC(=O)c3cc(C)on3)ccc2OC[C@H](C)N(C)C[C@@H]1C	nt	i	nt	i	i
COc1ccc(N(CC(=O)NCCc2ccc(C)cc2)S(=O)(=O)c2c(C)noc2C)cc1	i	i	i	i	i
O=C(Nc1cccc(Cl)c1)N1C[C@H]2[C@@H](c3ccccc31)[C@H](CO)N2C(=O)c1cccnc1	nt	i	nt	i	i
CC(C)(C)C(=O)Nc1sc(-c2ccccc2)cc1C(=O)O	i	i	i	i	i
CC(C)Sc1nnc(SCC(=O)NCCCN2CCCC2=O)s1	i	nt	44.1	i	i
C[C@H]1CN([C@@H](C)CO)C(=O)c2cccc(NC(=O)C3CCCCC3)c2O[C@@H]1CN(C)Cc1ccc(C(F)(F)F)cc1	nt	94[16.7 µM]	nt	i	i
O=C(C[C@H]1CC[C@@H]2[C@H](COC[C@@H](O)CN2C(=O)c2ccncc2)O1)Nc1ccc(-c2ccccc2)cc1	nt	i	nt	i	i
O=C(/C(N=Nc1cccc(C(F)(F)F)c1)=C(/O)c1cccs1)C(F)(F)F	i	nt	68	nt	nt
CC[C@]12c3[nH]c4cc(CCC(=O)N(C)C)ccc4c3CCN1C(=O)[C@@H](CC(=O)NCCCN(C)C)C[C@@H]2C(=O)N1CCN(C(=O)C2CC2)CC1	i	i	i	i	i
O=C(c1ccc(OCC2CCCO2)cc1)N1CCN(c2ccccc2)CC1 (stereo unspecified)	i	i	i	i	i
CCCCCCn1cc(C(=O)O)c(=O)c2cc(F)c(N3CCN(C)CC3)cc21	i	i	30	i	i
COc1ccc(C)cc1NC(=O)Nc1ccc(Br)cn1	i	i	46	i	i
CCCCNC(=S)N1CCN(C(c2ccccc2)c2ccccc2)CC1	i	nt	44.7	nt	nt
CN(C)c1cccc(C(=O)OCC(=O)Nc2ccccc2-c2ccccc2)c1	i	nt	i	nt	nt
COc1cccc(S(=O)(=O)N[C@H]2CC[C@H](CC(=O)NC3Cc4ccccc4C3)O[C@@H]2CO)c1	nt	i	nt	i	i
Cc1cccc(N(CC(=O)NCc2ccc3c(c2)OCO3)C(=O)CCC(=O)Nc2ccccn2)c1C	i	i	92	i	i
CC1c2cccn2CCN1S(=O)(=O)c1ccc(F)cc1 (stereo unspecified)	i	nt	74	i	i
COc1ccc(S(=O)(=O)N(C)C[C@@H]2Oc3cc(C#CC4CC4)ccc3S(=O)(=O)N([C@@H](C)CO)C[C@H]2C)cc1	nt	i	nt	i	i
CCOc1cc(C)c(Cl)cc1S(=O)(=O)N(CC)CC	i	i	74	nt	i
COc1ccc(CN(C)C[C@H]2Oc3c(NC(=O)Nc4cccc5ccccc45)cccc3C(=O)N([C@H](C)CO)C[C@H]2C)cc1	nt	i	nt	i	i
O=C(CSc1ccc2ccccc2c1)NCCCN1CCCC1=O	i	i	i	i	i
C[C@H]1CN([C@@H](C)CO)C(=O)c2cccc(NC(=O)C3CC3)c2O[C@@H]1CN(C)Cc1ccc(C(F)(F)F)cc1	nt	113[16.7 µM]	nt	i	i
COc1cccc(S(=O)(=O)Nc2ccc3c(c2)[C@H]2C[C@H](CC(=O)NCc4cccc(F)c4)O[C@@H](CO)[C@H]2O3)c1	nt	i	nt	i	94
COc1ccc(CCNC/C=C/c2ccccc2)cc1	i	i	51	i	i
CN(/N=C/c1ccc(O)cc1O)c1ncc(C(F)(F)F)cc1Cl	i	nt	i	nt	nt
O=C(NCCc1ccccc1)[C@H]1[C@H](CO)[C@H]2Cn3c(cccc3=O)[C@@H]1N2C(=O)C1CCC1	nt	i	nt	i	105
CCOc1ccccc1N=Nc1c(C)[nH]n(C(N)=S)c1=O	nt	i	37	i	i
O=[N+]([O-])c1ccc(Sc2nccn2Cc2ccccc2)cc1	i	i	30	i	i

From PubChem
